High-throughput results (PubChem)
This is a sample that favours compounds with a hit; in the whole collection about 4.5% have one here.
GPR7 antagonist = GPR7 receptor antagonists, primary screen, cell-based, fluorescence, single concentration; AID 1861, 2009; actives 1.1% (n = 290,000); Neuropeptides B/W receptor type 1 (Homo sapiens), P48145; GPR7-expressing cells, fluorescence antagonist assay; inhibition, % at 4.4 µM; in the data active = inhibition above about 16%, passing the limit was not always enough;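 note: cells stimulated with the agonist NPW; 0% = agonist with vehicle and 100% = vehicle without agonist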
OX1R antag-1 = OX1R (HCRTR1) antagonists, primary screen, fluorescence, CHO/OX1R cells, Fluo-8 calcium, orexin A; Fluo-8 calcium fluorescence; actives 0.43% (n = 330,000); AID 434989, 2010; inhibition, % at 5 µM;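 active = inhibition above its plate's threshold, mean inhibition of all tested compounds on the plate plus 3 SD, cut at about 37% in these data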;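 note: 0% = orexin A challenge wells and 100% = SB-334867-A antagonist wells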
Target sequence (O43613 whole entry, looked up): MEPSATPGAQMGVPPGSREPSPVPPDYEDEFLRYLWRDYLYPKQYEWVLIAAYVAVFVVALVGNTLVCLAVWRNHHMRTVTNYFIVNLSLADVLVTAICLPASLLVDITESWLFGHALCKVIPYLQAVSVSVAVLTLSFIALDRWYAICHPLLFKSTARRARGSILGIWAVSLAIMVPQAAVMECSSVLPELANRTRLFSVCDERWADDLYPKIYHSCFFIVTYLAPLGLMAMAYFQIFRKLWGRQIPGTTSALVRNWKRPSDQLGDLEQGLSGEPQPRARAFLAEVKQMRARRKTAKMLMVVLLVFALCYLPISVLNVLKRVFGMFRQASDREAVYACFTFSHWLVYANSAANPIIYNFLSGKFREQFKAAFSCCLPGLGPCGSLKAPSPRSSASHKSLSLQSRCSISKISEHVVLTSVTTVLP
TAAR1 antag = human TAAR1 antagonists, primary screen, Fluo-8 calcium fluorescence, CHO RD-HGA16 cells. Trace amine-associated receptor 1 (Homo sapiens), Q96RJ0. antagonist. inhibition, % at 3 µM. actives 1.5% (n = 360,000);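 active = inhibition above a per-plate cutoff, the mean inhibition of test compounds on that plate plus 3 SD, cut at about 49% in these data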;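 note: 0% = DMSO plus EC80 beta-PEA response and 100% = DMSO alone without agonist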
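System: RD-HGA16 CHO cells with stable hTAAR1 and Gα16 | Probe or stimulus: EC80 β-phenethylamine stimulus | Dosing: 3 µM, single point | Times: Dye loading 75 min at 37 °C, then 30 min room temperature | Measured by: Fluo-8 calcium-sensitive fluorescence | Read-out basis: % inhibition of agonist calcium response | Replicates: n of 1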
CHO parental Ca = ATP-evoked calcium signal inhibitors, parental CHO, primary screen, counter-screen for OX1R antagonist project, cell-based, fluorescence, Fluo-8 calcium dye. actives 0.63% (n = 330,000). parental CHO-K1, ATP-induced calcium, Fluo-8 fluorescence. AID 463079, 2010. inhibition, % at 5.6 µM;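 active = inhibition above that plate's mean sample inhibition plus 3 SD, cut at about 26% in these data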;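 note: 0% = ATP-challenged DMSO wells and 100% = DMSO wells without ATP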
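Test system: untransfected parental CHO cell line; also added: ATP stimulus; dosing: 5.6 µM, single dose; signal: calcium-sensitive Fluo-8 fluorescence; measure: percent inhibition of ATP-evoked calcium rise, normalized to controls; benchmarks: low control ATP plus DMSO, high control DMSO only; replication: one well per compound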
OX1R antag-2 = antagonists of human orexin 1 receptor (OX1R); Orexin/Hypocretin receptor type 1 (Homo sapiens), O43613; OX1R-expressing cells, FRET antagonist read-out; actives 1.8% (n = 330,000); AID 485270, 2010; inhibition, % at 6.6 µM; in the data active = inhibition mostly above about 38%, no sharp cut-off; inactive = mostly below about 40%;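 note: 0% = agonist challenge alone and 100% = reference antagonist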
TAAR1 agonist = human TAAR1 agonists, primary screen, Fluo-8 calcium fluorescence, CHO RD-HGA16 cells | actives 0.99% (n = 360,000) | activation, % at 3 µM | Trace amine-associated receptor 1 (Homo sapiens), Q96RJ0 | vehicle wells 0%, saturating PEA agonist 100%;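 active = activation above the mean activation of all test compounds in the run plus 3 SD, cut at about 38% in these data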
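System: CHO RD-HGA16 cells carrying human TAAR1 plus Gα16; Incubation: 17-24 h seeding, 75 min 37 °C dye, 30 min RT; Measured by: Fluo-8 fluorescence, 5 s baseline then 140 s kinetic read; Control set: DMSO and PEA EC100; Replication: single well for each compound.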
The depositor's hits bear a star; / = no result given.

SMILES	GPR7 antagonist	OX1R antag-1	TAAR1 antag	CHO parental Ca	OX1R antag-2	TAAR1 agonist
O=[N+]([O-])c1cc(-c2ncccn2)cs1	-9	4	-14	-1	51*	2
Cc1ccc(NC(=O)Nc2cccc([N+](=O)[O-])c2)cc1F	30*	15	20	8	36	7
COc1ccc(-c2nc(-c3ccc(NC(=O)c4ccncc4)cc3)no2)cc1OC	-9	5	/	26	60*	/
CCOC(=O)CCCCCN1C(=O)c2cccc3cccc(c23)C1=O	10	-29	4	-12	17	8
Cc1ccc(C)c(NC(=S)NCCc2ccc(F)cc2)c1	-4	-13	5	-8	20	2
COc1ccc(OC)c2[nH]c(=O)c(CCNC(=O)c3cc4ccccc4o3)cc12	-4	-51	25	-22	13	3
Cc1ccccc1OCC(=O)NS(=O)(=O)c1ccc(Cl)cc1	-1	-24	-2	-8	21	11
CC(C)C(NCC(=O)Nc1ccccc1C(=O)NC1CC1)c1ccccc1 (stereo unspecified)	/	16	15	-12	43*	7
COC(=O)c1cn(NC(=O)Cc2ccc(Cl)cc2)c(=O)c2ccccc12	-10	-26	14	-13	22	11
COc1ccc2sc(NC(=O)NC(=O)c3c(Cl)cccc3Cl)nc2c1	20*	-23	0	0	9	4
O=[N+]([O-])c1cc(Cl)cc(/C=N/NC(=S)Nc2ccc(S(=O)(=O)N3CCOCC3)cc2)c1O	-12	-12	29	-3	75*	-2
COC(=O)Cn1c(C(=O)N2CCCC2)cc2c1C[C@H]1CN(C(=O)c3ccccc3)[C@@](Cc3ccc(OC)cc3)(C(=O)OC)[C@@H]21	/	/	-7	/	/	1
COC(=O)CCN(Cc1ccc(OC)cc1OC)S(=O)(=O)c1ccccc1Br	/	/	-24	/	/	-1
CCOC(=O)C1=C(C)NC(C)=C(C(=O)OCC)C1C(=O)OCC(=O)NCc1ccccc1OC	/	11	7	-17	45*	6
CC(Cc1ccc(O)c(O)c1)C(C)Cc1ccc(O)c(O)c1 (stereo unspecified)	/	32	/	34*	4	/
O=C(Nc1ccc(OC(F)(F)C(F)F)c(NC(=O)c2ccc(F)cc2)c1)c1ccc(F)cc1	-13	28	32	7	65*	8
CC(=O)Oc1ccccc1/C=C/c1ccc2ccccc2[n+]1C	-3	-5	-7	-15	66*	4
COc1cc2sc3cc(NCc4ccc5c(c4)OCO5)ccc3c(=O)c2cc1OC	/	1	16	-1	50*	3
COc1ccc(C(=O)N2CCN(CC(=O)N3CCOCC3)CC2)cc1	21	-10	-8	1	7	4
CC(C)N(c1cc(=O)nc2ccccn12)C(C)C	/	/	10	/	/	0
COc1ccc(NC(=O)CCNS(=O)(=O)c2cccc3nsnc23)c(OC)c1	-4	-16	-19	-3	73*	5
O=C(Nc1ccc(Cl)cc1)OCC12COCN1COC2	/	/	13	/	/	9
Cc1ccc(N=C2NC(=O)/C(=C/c3cccn3C)S2)cc1	-5	21	-25	-16	17	3
Cc1ccc(NC(=S)NNC(=O)c2cccc([N+](=O)[O-])c2)cc1Cl	-10	-15	-20	-15	40*	1
COC(=O)c1cccc(NC(=O)/C=C/c2cccc([N+](=O)[O-])c2)c1	-1	-8	36	-6	33	16
SMILES	GPR7 antagonist	OX1R antag-1	TAAR1 antag	CHO parental Ca	OX1R antag-2	TAAR1 agonist
COc1ccc(CN=Cc2[nH]c3ccc(Br)c(Cl)c3c2O)cc1	10	-14	106*	-5	19	-3
O=C(/C=C(\Nc1cc(Cl)c(F)c(Cl)c1)c1ccccc1)c1ccccc1	/	/	-15	/	/	7
COc1ccccc1C1(CCNC(C)c2cccs2)CCOC(C(C)C)C1 (stereo unspecified)	20*	-25	-14	-9	5	2
Cc1cc(S(=O)(=O)NC(C)c2nnc3ccccn23)ccc1Br (stereo unspecified)	/	-7	-11	-7	6	1
CCOC(=O)c1ccc(NC(=O)CCc2nc(-c3ccc(Cl)cc3)no2)cc1	1	45*	26	47*	18	16
CCOC(=O)C1=C(COC(=O)c2ccc([N+](=O)[O-])o2)NC(=O)NC1C (stereo unspecified)	/	-16	2	-5	30*	3
Cc1cc(C)n2nc(CNS(=O)(=O)c3ccc([N+](=O)[O-])cc3)nc2n1	2	5	-18	9	51*	0
N/C(=N\OC(=O)Oc1ccccc1)c1ccc([N+](=O)[O-])cc1	0	-7	0	4	67*	2
CN(CCC#N)C(=O)c1ccc(CNS(=O)(=O)c2ccc(F)cc2)cc1	16*	-7	-11	1	17	-3
COCc1[nH]nc2c1C(c1cccc(C(F)(F)F)c1)N(c1ccc(OC)cc1)C2=O (stereo unspecified)	/	/	-15	/	/	1
Fc1ccc(NC(=S)N2CCCN(c3ccc(C(F)(F)F)cn3)CC2)c(F)c1	10	57*	-7	22	16	3
Cc1cc(C)cc(NC(=O)c2ccc(Cn3nc(C)c(Cl)c3C)o2)c1	16	8	54*	-8	15	29
COc1ccc([C@H]2CC(=O)C=C(c3cccc(C(C)C)c3)C2)cc1OC	/	48*	66*	24	6	5
CN(c1cccc(NC(=O)COc2ccccc2)c1)S(C)(=O)=O	-6	-15	-4	-5	5	7
CC1CC(C)(C)NC(=S)N1CCCC(=O)Nc1ccc(Cl)cc1 (stereo unspecified)	2	-23	-4	-14	4	1
Cc1ccccc1OCC(=O)Nc1ccc2c(c1)C(=O)N(CCC(=O)O)C2=O	9	7	-24	-11	12	1
CCOC(=O)c1nc(NNC(=O)c2ccc([N+](=O)[O-])cc2)sc1C	-22	-20	19	-14	12	6
Cc1ccc2cc(C)c3nnc(SCC(=O)c4cccs4)n3c2c1C	-9	-10	12	-16	45*	4
COc1ccccc1OCCSc1nc2ccccc2n1CCC(=O)O	0	7	-9	-1	67*	3
CCCC(=O)OC[C@H]1CN(C2CCCC2)S(=O)(=O)c2c(Oc3ccc(F)cc3)cccc2O1	/	/	-18	/	/	1
